SENP1 FRET inh – inhibitors of human SENP1 SUMO protease catalytic domain. inhibition, % at 10 µM. Q9P0U3. hit rate 0.21% among 360,000. AID 624204. recombinant SENP1 catalytic domain, CyPet-SUMO1-YPet FRET cleavage;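 active means inhibition at least 30% at 10 µM, raw YFP signal under a set limit, fluorescence ratio 0.5 to 1.5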;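 further: 0% = enzyme with DMSO and 100% = no enzyme wells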
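Test system: recombinant human SENP1 catalytic domain, His6-tagged / Medium: pH 8 Tris buffer with EDTA, NaCl, BME, BSA, NP40, catalase / Also added: SUMO1 FRET substrate flanked by Cypet and Ypet, 25 nM / Times: 50 min reaction at room temperature / Signal: FRET, CFP and YFP emission / Control set: no-enzyme low control and enzyme-plus-DMSO high control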
Granule exo inh – lytic granule exocytosis inhibition | TALL-104 LAMP-1 surface exposure, flow cytometry; cells stimulated with thapsigargin and PMA | inhibition, % at 10 µM | hit rate 0.66% among 360,000;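 active means inhibition above about 55%, limit read from the data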
H9c2 protect – protects H9c2 cardiomyocytes from peroxide injury; hit rate 0.63% among 360,000; protection from H2O2 cell death, % at 20 µM; AID 588492; H2O2 injury protection, ATPLite, 2 h;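 active means compounds giving at least 50% protection of heart cells from peroxide-induced death in the single-dose screen, raw or plate-pattern-corrected value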;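 further: 0% = DMSO wells with peroxide and 100% = DMSO wells without peroxide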
Pemphigus Ab inh – human desmoglein-3 autoantibody binding inhibition. P32926. DSG3-coupled beads, scFv-anti-DSG3-GFP binding, flow cytometry; hits give low values. binding (percent of control), % at 10 µM. hit rate 0.48% among 310,000;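 active means binding more than 3 SD below its plate's average and above zero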;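 further: hits lower antibody fragment binding to DSG3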
Myeloid diff 2 – myeloid differentiation induction. ER-HoxA9 myeloid progenitors, lysozyme-GFP differentiation, flow cytometry. calls only at 10 µM. hit rate 1% among 360,000. AID 624256;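 active means normalized GFP-positive differentiation at or above the plate's own cutoff, the solvent-only control mean plus 3 SD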;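 further: cells exposed to compound for four days before flow analysis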
HNF4A DNA FP – change in binding of human HNF4 alpha to DNA | hit rate 0.3% among 360,000 | HNF4a-FITC DNA binding, fluorescence polarization, 1 h | activity change, % at 10 µM | AID 1224865; in the data active means activity change above about 30%, passing the limit was not always enough
Myeloid diff – promotes myeloid progenitor differentiation; shares compounds with Myeloid diff 2; hit rate 2% among 2,300; calls only; ER-HoxA9 myeloid progenitors, GFP/Mac1 double-positive flow;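 active means share of green or green-and-red cells above 9 and 9% in run 1 or 4 and 3% in run 2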
GFP autofluor – flagged as fluorescent in myeloid differentiation counter-screen. shares compounds with Myeloid diff 2. ER-HoxA9 myeloid progenitors, no estrogen, GFP autofluorescence flow cytometry; vehicle wells 0%, positive control 100%. fluorescence response, % (concentration not given with the values). hit rate 7.4% among 2,300;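 active means over 5% cells positive for green fluorescent reporter, or over 2% positive for both it and APC stain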;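 further: range taken on the double positive population between DMSO and positive control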
* hit, by the source's call; i = inactive; x = no result shown; + = active, no number. Compounds with a hit are over-represented: about 3% of the library has one in this group of screens.

SMILES | SENP1 FRET inh | Granule exo inh | H9c2 protect | Pemphigus Ab inh | Myeloid diff 2 | HNF4A DNA FP | Myeloid diff | GFP autofluor
O=C(O)CCC(=O)NNC(=O)c1ccc(-c2ccccc2)cc1 | 0.4 | 3.2 | -2.4 | 96.8 | i | -1.3 | i | 1.9
Cc1nn(-c2ccccc2)c(Cl)c1/C=C1\C(=O)N(C)C(=S)N1C | -17.1 | -2.8 | 1.5 | 101.8 | i | 1.3 | x | x
COc1ccc(CNC(=O)N2CCc3ccccc3C2)cc1Cl | 1.4 | -3.3 | -1.4 | 92.7 | i | 5.8 | x | x
CCOC(=O)c1csc(COc2ccc(OC)cc2)n1 | 0.8 | 3.0 | 0.5 | 108.2 | i | 0.6 | x | x
CC1(C)Cc2c(sc3nc(C4CC4)n(N)c(=O)c23)CO1 | -0.5 | -9.3 | -1.7 | 98.8 | i | 1.0 | x | x
Cn1ccc(C(=O)Nc2cccnc2Cl)n1 | -1.3 | 2.1 | 7.1 | x | i | 4.7 | x | x
CCCCN(CCCC)c1nc2ccccc2nc1C(C#N)C(=O)NCCCOC (centres undefined) | 10.1 | 4.1 | 8.9 | 124.0 | i | -0.8 | x | x
CN1CCN(NC(=O)NC2CCCCC2)CC1 | 0.8 | 36.0 | -1.1 | x | i | 1.1 | x | x
COc1ccc(Cc2c(-c3cccc(Br)c3)nc3c(C)cc(Br)cn23)c(C)c1 | -1.0 | -1.8 | -0.8 | x | i | 8.6 | x | x
CCOCC(=O)Nc1nc2ccc(C)cc2s1 | -0.4 | -2.2 | -17.4 | x | i | -2.4 | x | x
CC1(C)C2CCC1(C)C(SC(=N)N)C2 (centres undefined) | 1.0 | -0.4 | -6.9 | x | i | -0.4 | i | 0.0
CCCSC1=C(C#N)C(c2cc(OC)ccc2OC)CC(=O)N1 (centres undefined) | 1.7 | -2.8 | -4.4 | 103.2 | i | -2.6 | i | 0.8
Cc1cc(C(=O)C(C)OC(=O)c2ccc(NC(=O)CC#N)cc2)c(C)n1-c1ccc(OC(F)F)cc1 (centres undefined) | -25.3 | 2.4 | -20.4 | 99.1 | + | 8.5 | i | 18.4*
OC(CN1CC=C(/C=C/c2ccc(Br)cc2)CC1)c1ccccc1 (centres undefined) | -18.3 | 15.1 | -4.1 | 118.4 | i | 0.2 | x | x
Cc1cc(NC(=O)c2cnn3c(C(F)F)cc(-c4ccccc4)nc23)no1 | -1.8 | 0.6 | 20.0 | 100.8 | i | -2.9 | x | x
COc1ccc(-c2sc(Nc3ccccc3)n[n+]2-c2ccc(F)cc2)c(C)c1C | -6.8 | 0.5 | -10.9 | 106.6 | i | 0.8 | i | 4.2*
O=C(Nc1ccc2c(c1)C(=O)NC2=O)c1ccc(S(=O)(=O)N2CCCC2)cc1 | -2.0 | -5.1 | 3.4 | 97.2 | i | 4.4 | x | x
Cc1ccsc1CN(C)CC(=O)NCC(=O)Nc1ccc(F)c(F)c1F | -1.3 | -1.7 | 2.7 | 51.8 | + | -0.2 | i | 4.2
Cc1ccc(NC(=O)CSCC(=O)NCc2cccc(C(F)(F)F)c2)cc1 | 1.9 | 5.8 | -1.0 | 104.5 | + | -0.2 | i | 0.3
C[n+]1cn(Cc2ccc(C#N)cc2)c2ccccc21 | 1.0 | -1.1 | 0.7 | 99.2 | i | -0.1 | x | x
Cc1ccc(NC(=O)c2cccc3c2C(=O)N(C2CCCCC2)C3)c(Cl)c1 | -0.2 | 1.5 | -3.2 | 90.7 | i | -1.4 | x | x
C=CCN(c1ccccc1)S(=O)(=O)c1cccc(C(=O)Nc2ncccc2O)c1 | 0.6 | -1.1 | -0.2 | 102.4 | i | -1.8 | x | x
CCn1c(COc2ccccc2)nnc1SCC(=O)C(C)(C)C | 0.6 | 1.3 | -5.6 | x | + | 2.2 | i | 0.0
Cc1cc(C)c2cc3c(N)c(C(=O)Nc4c(C)[nH]c(=O)[nH]c4=O)sc3nc2c1 | 29.1 | -3.4 | 6.1 | 174.7 | + | 4.6 | i | 4.5
Cc1ccc(C2=NCCNC2=O)c(C)c1 | 1.1 | -1.0 | 10.3 | 110.4 | i | 1.0 | i | 0.9
SMILES | SENP1 FRET inh | Granule exo inh | H9c2 protect | Pemphigus Ab inh | Myeloid diff 2 | HNF4A DNA FP | Myeloid diff | GFP autofluor
COCC(C)n1c(C)cc(C(=O)COC(=O)c2c(C)nn(-c3ccccc3)c2C)c1C (centres undefined) | 1.2 | 1.6 | -14.4 | 104.8 | i | 0.9 | x | x
O=NN(CC(=O)NNc1ccccc1)CC(=O)NNc1ccccc1 | 2.9 | -3.4 | 1.8 | x | i | 5.9 | x | x
CCN(CC)c1ccc(N=CN2CCOCC2)cc1 | 3.7 | 4.5 | 0.7 | 116.2 | i | 4.1 | x | x
c1ccc(CNc2ncnc3scc(-c4cccs4)c23)nc1 | 2.5 | 48.2 | -14.5 | 103.1 | i | -3.2 | i | 0.9
COC(=O)Cn1c(=O)c(=O)n(CC(=O)OC)c2ccccc21 | 3.3 | -0.7 | 8.4 | 104.4 | i | 1.3 | x | x
CN(C)/C=C/C(=O)c1ccc(-c2ccc(Cl)cc2Cl)o1 | -18.3 | -1.6 | 5.5 | 89.6 | i | 1.4 | x | x
Clc1nssc1=Nc1nncs1 | -1.8 | -4.1 | 9.3 | 100.8 | i | 0.5 | x | x
CC[n+]1c(/C=C/c2ccc(OC)c(OC)c2)ccc2ccccc21 | 20.4 | 6.6 | -15.4 | 176.6 | + | 2.1 | i | 2.1
O=[N+]([O-])c1cccc(/C=C/c2nc(C=Nc3ccc4ccccc4c3)c(O)o2)c1 | 1.8 | -2.6 | 8.9 | 100.6 | + | 4.3 | i | 5.7*
CC1(C)Cc2c(sc3nc4n(c(=N)c23)CCC4)CO1 | 2.7 | 2.3 | -4.8 | 101.9 | i | 10.1 | i | 0.0
CCOc1ccc(NC(=O)CSc2cn[nH]n2)cc1 | 2.5 | -4.8 | -1.2 | 116.7 | i | 4.7 | x | x
CCC(=O)NC(c1cccs1)c1cc(Cl)c2ccccc2c1O (centres undefined) | -1.2 | 16.6 | -20.5 | 106.3 | i | 1.6 | x | x
COc1ccc(C(=O)C[n+]2cccc3cc(C)ccc32)cc1 | 13.1 | 0.8 | -6.0 | 149.6 | i | 2.1 | i | 42.0*
C/C(=N/Nc1nc(C)cc(-c2ccccc2)n1)c1ccco1 | -1.6 | -3.4 | -1.4 | 121.9 | x | 2.1 | x | x
COc1ccc(Cl)cc1NC(=O)C1CSC(c2ccncc2)=N1 (centres undefined) | -2.5 | -0.2 | -6.9 | 102.4 | + | 0.3 | i | 0.4

Screening results (PubChem)
